Assay [1] can be described thus: Inhibition of gamma-secretase expressed in african green monkey CV1 cells coexpressing Gal4 DNA-binding/transactivation domain assessed as inhibition of notch processing by luciferase reporter assay. In kind it is cell-based. Conditions: CV-1.
A further assay deals with CV-1. The assay is described as follows: Inhibition of gamma-secretase expressed in african green monkey CV1 cells coexpressing Gal4 DNA-binding/transactivation domain assessed as inhibition of notch processing by luciferase reporter assay at 20 uM. In kind it is cell-based. For orientation: A reporter such as luciferase makes a cellular process visible.
Assay [2] concerns the target T1, Gamma-secretase (Homo sapiens) (UniProt Q96BI3+Q9NZ42+Q8WW43+P49768+Q92542+P49810). In words: (§1) Inhibition of gamma-secretase in human SHSY5Y cells expressing human recombinant APP assessed as decrease in Abeta42 level after 24 hrs by DELFIA. In kind it is cell-based. Particulars: SH-SY5Y.
Assay [3] addresses Gamma-secretase. The assay is described as §1. In kind it is cell-based. Conditions: sh-sy5y.
In assay [4] the target is T1, Gamma-secretase (Homo sapiens). The assay is described as follows: (§2) Inhibition of gamma-secretase in human SHSY5Y cells expressing human recombinant APP assessed as increase in Abeta38 level after 24 hrs by DELFIA. In kind it is cell-based. Particulars: SH-SY5Y.
Assay [5] concerns the target Gamma-secretase. Described as §2. Particulars: sh-sy5y. Type of assay: cell-based.
Assay [6] has as its target Gamma-secretase. In words: Inhibition of gamma-secretase in human SHSY5Y cells expressing human recombinant APP assessed as effect on Abeta40 level after 24 hrs by DELFIA. In kind it is cell-based. Conditions: sh-sy5y.
In another assay the test system is SH-SY5Y. The assay is described as follows: Cytotoxicity against human SH-SY5Y cells after 24 hrs by WST1 assay. Type of assay: cell-based. For orientation: Formazan colour is commonly taken as a measure of viable cells.
Assay [7] has as its target Gamma-secretase. In words: Inhibition of gamma-secretase in human SHSY5Y cells expressing human recombinant APP assessed as decrease in total Abeta level after 24 hrs by DELFIA. In kind it is cell-based. Particulars: sh-sy5y.
Assay [8] has as its target Gamma-secretase. The assay is described as follows: Inhibition of gamma-secretase in human SHSY5Y cells expressing human recombinant APP assessed as amyloid beta40 formation by ELISA. Particulars: sh-sy5y; in the assay text read “amyloid beta42 formation” for “amyloid beta40 formation”. Type of assay: cell-based. Summed up: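 SH-SY5Y cells overexpressing human APP Swedish variant exposed to compound for 48 h; Aβ40 (and Aβ42) in the cell medium quantified by ELISA, either Meso Scale Discovery or AlphaLISA format. Compounds also cross-screened for inhibition of Notch processing.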
A general note: ELISA stands for enzyme-linked immunosorbent assay.

The target in assay [9] is Gamma-secretase. The assay is described as follows: Inhibition of gamma-secretase in human SHSY5Y cells expressing human recombinant APP assessed as amyloid beta42 formation by ELISA. Type of assay: cell-based. Conditions: sh-sy5y; in the assay text read “amyloid beta40 formation” for “amyloid beta42 formation”. Summed up:
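SH-SY5Y cells overexpressing human APP Swedish variant were incubated with compound for 48 h. Secreted Aβ42 and Aβ40 were measured by immunoassay (MSD electrochemiluminescence or AlphaLISA).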

The target in assay [10] is T1, Gamma-secretase (Homo sapiens). In words: Inhibition of gamma-secretase in human SHSY5Y cells expressing human recombinant APP assessed as amyloid beta40 formation at 20 uM by ELISA. Particulars: SH-SY5Y.

The values that follow come from ChEMBL document CHEMBL1159115, “Piperidine-derived gamma-secretase modulators” (Bioorg Med Chem Lett, 2010).

As a reminder, the IC50 is the midpoint of a concentration-inhibition curve. A word on the inhibition: it is the drop in the measured response relative to a control, in per cent. Usually pIC50 stands for the negative decadic logarithm of the IC50, by convention in mol/L. For orientation: pEC50 means the negative decadic logarithm of the EC50, by convention in mol/L. With `O=C(O)Cc1ccc(-c2ccc(C(F)(F)F)cc2)c(-c2ccc(C(F)(F)F)cc2)c1`, the IC50 in assay [1] was above 20 µM; in the assay on SH-SY5Y, above 100 µM. Also, the figures for the inhibition (with CV-1; in assay [10]) were 23% and 13%, respectively. The Activity entry in assay [2] and in assay [4] was “Dose-dependent effect” each time. Besides, the pIC50 on Gamma-secretase [3] is reported as 5.7; on Gamma-secretase [6] it was below 4; on Gamma-secretase [7] it was below 4; on Gamma-secretase [8], 5.7; on Gamma-secretase [9], below 4.7. Also, the pEC50 at Gamma-secretase [5] worked out at 5.1.
For the molecule `CC(C)CC[C@H](c1ccnc(C(F)(F)F)n1)N1CC[C@@H](CC(=O)[O-])C[C@H]1c1ccc(C(F)(F)F)cc1.[Na+]`, in assay [1], the IC50 is 3.98 µM. For the same molecule, the figures for the pIC50 at Gamma-secretase [8] and at Gamma-secretase [9] were 6.4 and 4.9, respectively.
For the molecule `O=C([O-])C[C@@H]1CCN([C@@H](c2ccc(C(F)(F)F)nc2)C2CC2)[C@H](c2ccc(C(F)(F)F)cc2)C1.[Na+]`, the IC50 in [1] was above 20 µM; in the assay with SH-SY5Y, above 100 µM. Besides, in the assay with CV-1, the inhibition stood at 23%. The Activity result in assay [2] and in assay [4] was “Dose-dependent effect” throughout. Besides, the pIC50 on Gamma-secretase [3] is reported as 6; on Gamma-secretase [6], below 4; at Gamma-secretase [7], below 4; on Gamma-secretase [8], 5.1; on Gamma-secretase [9], 4.3. Moreover, on Gamma-secretase [5], the pEC50 came out at 5.
For `Cc1cccc([C@@H](CCC(C)C)N2CC[C@@H](CC(=O)[O-])C[C@H]2c2ccc(C(F)(F)F)cc2)n1.[Na+]`, the IC50 in [1] is above 20 µM. Further, in the assay on CV-1, the inhibition was determined as 4%. The results for the pIC50 at Gamma-secretase [8] and on Gamma-secretase [9] were 5.9 and 4.8, respectively.
Consider `COCCC[C@H](c1ccc(C(F)(F)F)nc1)N1CC[C@@H](CC(=O)[O-])C[C@H]1c1ccc(C(F)(F)F)cc1.[Na+]`, for which, in [1], the IC50 is above 20 µM. The inhibition in the assay on CV-1 amounted to 10%. Besides, the values for the pIC50 at Gamma-secretase [8] and at Gamma-secretase [9] were 5 and 4.5, respectively.
Turning to `CCCCCC[C@H](c1ccc(C(F)(F)F)nc1)N1CC[C@@H](CC(=O)[O-])C[C@H]1c1ccc(C(F)(F)F)cc1.[Na+]`, the IC50 in [1] is 5.01 µM; with SH-SY5Y, above 100 µM. For the same molecule, the Activity result in [2] and in assay [4] was “Dose-dependent effect” each time. In addition, the pIC50 on Gamma-secretase [3] stood at 6; at Gamma-secretase [6] it was 4.6; at Gamma-secretase [7] it was 4; at Gamma-secretase [8], 6.3; on Gamma-secretase [9], 4.8. Also, on Gamma-secretase [5], the pEC50 is 6.3.
On to `CCC[C@@H](C(=O)O)c1cc(OCc2ccccc2)cc(-c2ccc(C(F)(F)F)cc2)c1`, for which the values for the IC50 (in assay [1]; in the assay with SH-SY5Y; on Gamma-secretase [8]) were above 20 µM, above 100 µM and 3.98 µM, respectively. The results for the inhibition (in the assay on CV-1; in assay [10]) were 20% and 32%, respectively. Further, the Activity entry in assay [2] and in assay [4] was “Dose-dependent effect” in each case. For the same molecule, the pIC50 at Gamma-secretase [3] is given as 5.8; at Gamma-secretase [6] it was below 4; at Gamma-secretase [7] it was below 4; at Gamma-secretase [9] it was “<= 4.8”. Further, the pEC50 on Gamma-secretase [5] is recorded as 5.9.
Take `CC(C)[C@H](O)C(=O)N[C@@H](C)C(=O)N[C@@H]1C(=O)N(C)CCc2ccccc21` [SEMAGACESTAT]: the IC50 in [1] is 0.316 µM; with SH-SY5Y, above 100 µM. Further, the Activity entry in assay [2] and in [4] was “Dose-dependent effect” throughout. For the same molecule, the pIC50 on Gamma-secretase [3] was determined as 6.9; at Gamma-secretase [6] it was 6.7; on Gamma-secretase [7] it was 7; on Gamma-secretase [8], 7.4; on Gamma-secretase [9] it was 7.4. Moreover, the pEC50 at Gamma-secretase [5] was 6.9.
On to `CC(C)CC[C@H](c1cnc(C(F)(F)F)nc1)N1CC[C@@H](CC(=O)[O-])C[C@H]1c1ccc(C(F)(F)F)cc1.[Na+]`, for which the IC50 in assay [1] was 20 µM. Moreover, the negative logarithm of the IC50 (pIC50) on Gamma-secretase [8] was found to be 6.4; at Gamma-secretase [9], 4.7.
Take `O=C([O-])C[C@@H]1CCN([C@H](CCc2ccccc2)c2ccc(C(F)(F)F)nc2)[C@H](c2ccc(C(F)(F)F)cc2)C1.[Na+]`: the concentration for half-maximal inhibition (IC50) in assay [1] is above 20 µM. Besides, the inhibition in the assay with CV-1 was found to be 32%; in assay [10] it was 40%. Further, the pIC50 at Gamma-secretase [8] is given as 5.7; on Gamma-secretase [9] it was below 4.7.
On to `O=C([O-])C[C@@H]1CCN([C@@H](c2ccc(C(F)(F)F)nc2)C2CCCCC2)[C@H](c2ccc(C(F)(F)F)cc2)C1.[Na+]`, for which the pIC50 at Gamma-secretase [8] was 5.4; at Gamma-secretase [9], 4.6.
`CC(C)CC[C@H](c1ccc(C(F)(F)F)nn1)N1CC[C@@H](CC(=O)[O-])C[C@H]1c1ccc(C(F)(F)F)cc1.[Na+]`: the IC50 in [1] was above 20 µM. Further, the inhibition with CV-1 was 17%. For the same molecule, the pIC50 at Gamma-secretase [8] was determined as 5.9; on Gamma-secretase [9], 4.6.
Take `CC(C)CC[C@H](c1ncc(C(C)C)cn1)N1CC[C@@H](CC(=O)[O-])C[C@H]1c1ccc(C(F)(F)F)cc1.[Na+]`: in [1], the IC50 is above 20 µM. Besides, the inhibition with CV-1 is 27%; in assay [10], 22%. For the same molecule, the values for the pIC50 on Gamma-secretase [8] and at Gamma-secretase [9] were 6.1 and below 4.7, respectively.
With `CCCC[C@H](c1ccc(C(F)(F)F)nc1)N1CC[C@@H](CC(=O)[O-])C[C@H]1c1ccc(C(F)(F)F)cc1.[Na+]`, the IC50 in assay [1] was above 20 µM; in the assay on SH-SY5Y, above 100 µM. The inhibition with CV-1 was 33%. The Activity result in [2] and in assay [4] was “Dose-dependent effect” throughout. The pIC50 at Gamma-secretase [3] is on record as 6; at Gamma-secretase [6], 4.4; on Gamma-secretase [7], below 4; at Gamma-secretase [8], 6.2; at Gamma-secretase [9], 4.8. Besides, the pEC50 at Gamma-secretase [5] stood at 5.5.
Consider `O=C([O-])C[C@@H]1CCN([C@H](CC2CCC2)c2ccc(C(F)(F)F)nc2)[C@H](c2ccc(C(F)(F)F)cc2)C1.[Na+]`, for which the IC50 in assay [1] is above 20 µM. Further, the inhibition in the assay on CV-1 turned out to be 17%. Moreover, the negative logarithm of the IC50 (pIC50) is 6.6 on Gamma-secretase [8] and 5.5 on Gamma-secretase [9].
As to `CC(C)CC[C@H](c1ccc(C2CC2)nc1)N1CC[C@@H](CC(=O)[O-])C[C@H]1c1ccc(C(F)(F)F)cc1.[Na+]`, the IC50 in [1] is above 20 µM. The inhibition came out at 15% in the assay with CV-1 and 31% in assay [10]. Besides, the pIC50 at Gamma-secretase [8] is given as 6.2; at Gamma-secretase [9], below 4.7.
Turning to `CC(C)C[C@H](c1ccc(C(F)(F)F)nc1)N1CC[C@@H](CC(=O)[O-])C[C@H]1c1ccc(C(F)(F)F)cc1.[Na+]`, in [1], the IC50 is above 20 µM. In addition, the inhibition with CV-1 was found to be 25%. In addition, the pIC50 was determined as 6.2 on Gamma-secretase [8] and 4.5 at Gamma-secretase [9].
In the case of `CC[C@H](c1ccc(C(F)(F)F)nc1)N1CC[C@@H](CC(=O)[O-])C[C@H]1c1ccc(C(F)(F)F)cc1.[Na+]`, the IC50 in assay [1] is above 20 µM. Also, the inhibition was 10% with CV-1 and 20% in [10]. Also, the pIC50 on Gamma-secretase [8] is recorded as 5; on Gamma-secretase [9], below 4.7.
Turning to `CCCCC[C@H](c1ccc(C(F)(F)F)nc1)N1CC[C@@H](CC(=O)[O-])C[C@H]1c1ccc(C(F)(F)F)cc1.[Na+]`, the IC50 in assay [1] is 15.8 µM. For the same molecule, the pIC50 is 5.9 at Gamma-secretase [8] and 5.1 at Gamma-secretase [9].
As for `O=C([O-])C[C@@H]1CCN([C@H](Cc2ccccc2)c2ccc(C(F)(F)F)nc2)[C@H](c2ccc(C(F)(F)F)cc2)C1.[Na+]`, the IC50 in assay [1] was above 20 µM. Besides, the inhibition with CV-1 turned out to be 34%. Moreover, the pIC50 is listed as 5.8 on Gamma-secretase [8] and 5 at Gamma-secretase [9].
Consider `CC(C)CC[C@H](c1ccc(C(F)(F)F)cn1)N1CC[C@@H](CC(=O)[O-])C[C@H]1c1ccc(C(F)(F)F)cc1.[Na+]`, for which the IC50 in assay [1] is 12.6 µM. Further, the pIC50 at Gamma-secretase [8] is 6.5; at Gamma-secretase [9], 4.9.
As to `CC(C)CC[C@H](c1cnc(C(F)(F)F)cn1)N1CC[C@@H](CC(=O)[O-])C[C@H]1c1ccc(C(F)(F)F)cc1.[Na+]`, the IC50 in assay [1] is above 20 µM. Moreover, the inhibition in the assay with CV-1 came out at 21%. Further, the figures for the pIC50 at Gamma-secretase [8] and at Gamma-secretase [9] were 6.4 and 4.7, respectively.
Regarding `O=C([O-])C[C@@H]1CCN([C@H](c2ccc(C(F)(F)F)cc2)c2ccc(C(F)(F)F)nc2)[C@H](c2ccc(C(F)(F)F)cc2)C1.[Na+]`, the IC50 in assay [1] was 7.94 µM. For the same molecule, the pIC50 on Gamma-secretase [8] is recorded as 5.9; at Gamma-secretase [9], “<= 4.8”. In [10], the inhibition was found to be 33%.
